The structures appear in SMILES notation. Calls of active or inactive are those of the source. The rule behind the calls is not given here.

Sequence of LSD1/CoREST complex (Homo sapiens) (Q9UKL0 whole entry, looked up, other chains not shown): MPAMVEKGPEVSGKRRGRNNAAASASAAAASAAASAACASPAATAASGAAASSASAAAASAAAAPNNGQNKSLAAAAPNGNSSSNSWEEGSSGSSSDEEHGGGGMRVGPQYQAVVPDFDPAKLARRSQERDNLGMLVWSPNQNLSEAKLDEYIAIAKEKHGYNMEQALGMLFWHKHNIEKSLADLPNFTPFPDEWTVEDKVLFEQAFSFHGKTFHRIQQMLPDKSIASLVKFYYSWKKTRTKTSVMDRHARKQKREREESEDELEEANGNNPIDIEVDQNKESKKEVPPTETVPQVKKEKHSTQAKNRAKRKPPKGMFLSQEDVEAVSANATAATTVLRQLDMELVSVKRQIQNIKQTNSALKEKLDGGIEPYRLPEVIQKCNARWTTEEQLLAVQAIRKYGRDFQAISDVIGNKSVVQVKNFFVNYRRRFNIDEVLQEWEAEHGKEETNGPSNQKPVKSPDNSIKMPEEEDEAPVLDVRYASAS

One assay has as its target LSD1/CoREST complex (Homo sapiens, UniProt O60341). As to the kind of experiment: Inhibition of human recombinant KDM1A/CoREST complex expressed in Escherichia coli using mono-methylated H3-K4 peptide containing 21 amino acids as substrate preincubated for 15 mins followed by substrate addition measured for 12 mins by fluorescence assay. The procedure, abridged: (§1)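 KDM1A/CoREST co-purified from E. coli as separate proteins; 20 nM complex preincubated 15 min at RT with inhibitor, 50 µM Amplex UltraRed and 0.023 µM HRP in 50 mM Tris-HCl pH 8.0, 0.05 mg/ml BSA. Reaction started with 4.5 µM H3K4me1 21-mer peptide. H2O2 release read by fluorescence (ex 510/em 595 nm) for 12 min, aerobic. Tested twice in duplicate; IC50 reported.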
For the compound `N[C@@]1(Cc2ccccc2)C[C@@H]1c1ccc(F)cc1` (mixture of isomers), the IC50 was 1050 nM.
Consider `CC[C@]1(N)C[C@@H]1c1ccccc1Cl` (racemic), for which the IC50 worked out at 258 nM.
With `CC[C@]1(N)C[C@@H]1c1ccc(Br)c(F)c1` (racemic), the IC50 was found to be 35 nM.
On to `CC[C@]1(N)C[C@@H]1c1ccccc1Br` (mixture of isomers), for which the IC50 was determined as 350 nM.
As to `CC[C@]1(N)C[C@@H]1c1cccc(F)c1` (mixture of isomers), the IC50 came out at 79 nM.
With `CC[C@]1(N)C[C@@H]1c1ccc(Br)cc1` (mixture of isomers), the IC50 amounted to 121 nM.
Turning to `CC[C@]1(N)C[C@@H]1c1cccc(Cl)c1` (racemic), the IC50 was 38 nM.
On the same count and under the same terms, then `N[C@@]1(CCc2ccccc2)C[C@@H]1c1ccc(F)cc1` (mixture of isomers), with 173 nM; and `CC[C@]1(N)C[C@@H]1c1cccc(OC)c1` (mixture of isomers), with 123 nM.
As to `CC[C@]1(N)C[C@@H]1c1cccc(C(F)(F)F)c1` (racemic), the IC50 was 118 nM.
`N[C@@]1(CCc2ccccc2)C[C@@H]1c1ccc(Cl)cc1` (racemic): the IC50 was 96 nM.
Still for that read-out and setting: then `CC[C@]1(N)C[C@@H]1c1ccc(Cl)cc1` (mixture of isomers), with 178 nM.
Take `N[C@@]1(Cc2ccc3ccccc3c2)C[C@@H]1c1cccc(Cl)c1` (racemic): the IC50 is 158 nM.
Still for that read-out and setting: then `N[C@@]1(Cc2ccc3ccccc3c2)C[C@@H]1c1ccc(Br)cc1` (mixture of isomers), with 279 nM; and `N[C@@]1(Cc2ccc3ccccc3c2)C[C@@H]1c1ccc(Cl)cc1` (racemic), with 263 nM; and `CC[C@]1(N)C[C@@H]1c1ccc(F)cc1` (mixture of isomers), with 1020 nM.
On the same count and under the same terms, under `CC[C@]1(N)C[C@@H]1c1ccc(OC(F)(F)F)cc1` (racemic) stands 1160 nM.
The same measure, in the same setting: under `N[C@@]1(Cc2ccccc2)C[C@@H]1c1ccc(Cl)cc1` (mixture of isomers) stands 230 nM; under `CC[C@]1(N)C[C@@H]1c1ccccc1F` (racemic), 352 nM; under `CC[C@]1(N)C[C@@H]1c1cccc(Br)c1` (racemic), 31 nM.
In the case of `N[C@@]1(c2ccccc2)C[C@@H]1c1ccc(Cl)cc1` (mixture of isomers), the IC50 stood at 554 nM.
Still for that read-out and setting: under `N[C@@]1(Cc2ccc3ccccc3c2)C[C@@H]1c1cccc(Br)c1` (racemic) stands 251 nM; under `CC[C@]1(N)C[C@@H]1c1ccc(C(F)(F)F)cc1` (racemic), 248 nM.
Still for that read-out and setting: under `N[C@@]1(Cc2ccccc2)C[C@@H]1c1ccc(Br)cc1` (racemic) stands 187 nM.
`N[C@@]1(c2ccccc2)C[C@@H]1c1ccc(Br)cc1` (racemic): the IC50 stood at 47 nM.
Still for that read-out and setting: under `N[C@@]1(CCc2ccccc2)C[C@@H]1c1cccc(Br)c1` (mixture of isomers) stands 94 nM; under `N[C@@]1(Cc2ccc3ccccc3c2)C[C@@H]1c1ccc(F)cc1` (racemic), 642 nM; under `N[C@@]1(CCc2ccccc2)C[C@@H]1c1ccc(Br)cc1` (racemic), 101 nM.

Another assay has as its target LSD1/CoREST complex (Homo sapiens) (UniProt O60341+Q9UKL0). As to the kind of experiment: Inhibition of human recombinant KDM1A/CoREST complex expressed in Escherichia coli using mono-methylated H3-K4 peptide containing 21 amino acids as substrate up to 100 uM preincubated for 15 mins followed by substrate addition measured for 12 mins by fluorescence assay. The procedure, abridged: as §1
Regarding `O=C1NCCN[C@]12C[C@@H]2c1ccccc1`, the inhibition result is “inactive”.
For the compound `O=C1COC[C@]2(C[C@H]2c2ccccc2)N1`, the inhibition entry was “inactive”.

Source of the values: ChEMBL document CHEMBL3407462, “Further insights into the SAR of α-substituted cyclopropylamine derivatives as inhibitors of histone demethylase KDM1A” (Eur J Med Chem, 2015).
